High-throughput results from PubChem.
Hits are enriched below; roughly 2.9% of the tested compounds scored in any of these assays.
TRPC4 act = opens the mouse TRPC4 cation channel | Q9QUQ5 | HEK293 TRPC4beta/mu-opioid, Fluo4 calcium fluorescence; stronger effect = higher value | B-score at 10 µM | actives 0.49% (n = 310,000);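 active = B-score above 5 SD of library B-scores, and initial fluorescence ratio not above library mean plus 5 SD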;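 note: positive B-score marks a calcium rise read as TRPC4 activation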
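Technique: kinetic Fluo4 calcium fluorescence; Test system: TRPC4beta and mu-opioid receptor HEK293 stable cells; Measure: B-scored integrated calcium fluorescence ratio; Benchmarks: low control buffer alone, high control maximal DAMGO; Schedule: 45 min room-temperature Fluo4 loading, 110 s read.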
TRPC6 act = mouse TRPC6 channel activation; Q61143; HEK293-TRPC6 membrane potential dye fluorescence; stronger effect = higher value; B-score at 10 µM; actives 0.13% (n = 310,000);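 active = B-score of the integrated fluorescence ratio above library mean plus 3 SD, and starting fluorescence ratio within library mean plus 5 SD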;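 note: higher score means more depolarization so channel activation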
TRPC4 PAM = allosteric potentiators of mouse TRPC4 channel; Q9QUQ5; HEK293 TRPC4beta/mu-opioid, DAMGO EC20, Fluo-4 Ca2+ flux; stronger effect = higher value; B-score at 10 µM; actives 0.42% (n = 310,000); AID 2227;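 active = B-score of calcium response area above 5 SD of library B-scores, with initial fluorescence ratio within 5 SD of library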;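 note: B-score of integrated fluorescence ratio over time as area under calcium response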
Kir21 block = inhibitors of mouse Kir2.1 inward-rectifier potassium channel; HEK293-Kir2.1, FluxOR thallium flux fluorescence; stronger effect = lower value; P35561; actives 0.85% (n = 310,000); B-score at 10 µM;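 active = fluorescence ratio B-score at or below minus 3 SD of library scores, with starting-brightness B-score within 2 SD, cut at about -4.2 in these data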;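 note: channel flux triggered by added potassium and thallium sulfate stimulus; B-score of peak minus minimum fluorescence over baseline after thallium stimulus; more negative B-score means stronger Kir2.1 block with less thallium influx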
Target sequence (P35561 whole entry, looked up): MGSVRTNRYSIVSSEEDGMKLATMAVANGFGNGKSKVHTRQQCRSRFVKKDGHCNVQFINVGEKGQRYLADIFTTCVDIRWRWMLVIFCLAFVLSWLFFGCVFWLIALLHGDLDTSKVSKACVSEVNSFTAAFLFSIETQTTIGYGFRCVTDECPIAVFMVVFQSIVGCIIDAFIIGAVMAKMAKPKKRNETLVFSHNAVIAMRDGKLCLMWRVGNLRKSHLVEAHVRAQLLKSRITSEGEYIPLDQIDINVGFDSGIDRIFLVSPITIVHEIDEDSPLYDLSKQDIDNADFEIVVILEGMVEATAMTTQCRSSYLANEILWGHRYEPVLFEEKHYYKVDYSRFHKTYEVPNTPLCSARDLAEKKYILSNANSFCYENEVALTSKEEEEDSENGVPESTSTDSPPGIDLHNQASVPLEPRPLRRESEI
TRPC6 inh = mouse TRPC6 channel inhibition | Q61143 | HEK293-TRPC6, membrane potential dye, ACh-evoked depolarization; stronger effect = lower value | B-score at 10 µM | actives 1.1% (n = 310,000) | AID 2553;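 active = B-score under library mean minus 3 SD, initial fluorescence not abnormally high, positive integrated signal ratio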;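 note: B-score derived from integrated fluorescence ratio over the kinetic read; more negative B-score means stronger inhibition of depolarization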
TRPC4 inh = inhibitors of mouse TRPC4 channel; Q9QUQ5; HEK293 TRPC4beta/mu-opioid, DAMGO-evoked Fluo4 calcium flux; stronger effect = lower value; AID 2247; actives 0.39% (n = 300,000); B-score at 10 µM;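 active = B-score over 3 SD under the library average, no early fluorescence shift, positive overall ratio signal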
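Assay system – HEK293 line stably carrying TRPC4beta and mu-opioid receptor · Doses – single dose · Detection – Fluo4 calcium-dye fluorescence, kinetic read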
TRPC4 spec 2 = second check of whether TRPC6 inhibitors also affect mouse TRPC4 | inhibition, % at 10 µM | actives 42% (n = 920) | AID 2776 | HEK293 TRPC4/MOR, membrane potential dye fluorescence; channel activated by saturating DAMGO dose | shares compounds with TRPC6 inh;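 active = compounds whose fluorescence signal differed from control wells by over 3 SD, either direction, in both duplicate plates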
TRPC4 spec = selectivity of TRPC6 inhibitors: effect on mouse TRPC4 | shares compounds with TRPC6 inh | HEK293 TRPC4/mu-opioid, membrane potential fluorescence | activity change, negative = inhibition, % at 10 µM | actives 61% (n = 920);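 active = rise or fall in signal beyond 3 SD of buffer-only wells in both replicate plates, either sign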;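 note: integrated kinetic ratio of fluorescence range over baseline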
HEK293 MPD ctr 2-1 = second check of TRPC6 inhibitor effects in parental HEK293 cells; shares compounds with TRPC6 inh; parental HEK293 membrane potential dye fluorescence; maximal acetylcholine challenge after compound addition; signal change vs control, % at 10 µM; actives 31% (n = 920); AID 2779;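 active = membrane potential signal moving either way by over 3 SD of the maximum-effect control, in both duplicate plates, meaning non-specific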
HEK293 MPD ctr-1 = parental HEK293 nonspecific activity of TRPC6 inhibitors | shares compounds with TRPC6 inh | parental HEK293 membrane potential dye fluorescence | membrane potential signal change, % at 10 µM | actives 60% (n = 920);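 active = membrane potential signal shifting up or down by more than 3 SD of buffer-only wells, on both duplicate plates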
HEK293 MPD ctr-2 = counter-screen for TRPC6 modulators: effect in parental HEK293 cells. shares compounds with TRPC6 inh. membrane potential dye fluorescence. membrane potential signal change, % at 10 µM. actives 51% (n = 2,400). AID 488924;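 active = membrane potential signal moves up or down beyond 5 SD from buffer-only wells, on both duplicate plates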
HEK293 MPD ctr 2-2 = second check of TRPC6 modulator effects in parental HEK293 cells; shares compounds with TRPC6 inh; membrane potential dye fluorescence; after compound, maximal acetylcholine stimulation; inhibition, % at 10 µM; actives 14% (n = 2,400);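 active = membrane potential signal drops by more than 5 SD from the mean control signal, in both duplicate plates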;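 note: plate controls were acetylcholine ECmax control wells for no effect and buffer only wells for full effect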
TRPC4/MOR mod = mouse TRPC4 off-target activity of TRPC6 modulators | shares compounds with TRPC6 inh | HEK293 TRPC4/mu-opioid, membrane potential fluorescence | percent change from control (negative = decrease, positive = increase), % at 10 µM | actives 69% (n = 2,400);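 active = membrane potential signal moved up or down beyond 5 SD of buffer control wells, in both duplicate plates, actives on both sides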;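 note: plate controls were assay buffer wells for no effect and DAMGO maximal-effect wells for full effect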
TRPC4 ctr inh 2 = second check of whether TRPC6 modulators also affect mouse TRPC4; HEK293 TRPC4/mu-opioid, membrane potential dye fluorescence; stimulated with maximal-effect DAMGO; shares compounds with TRPC6 inh; actives 55% (n = 2,400); inhibition, % at 10 µM;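 active = drop in membrane potential signal beyond 5 SD of the control wells in both duplicate plates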;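 note: TRPC4 counter screen for TRPC6 hits run under conditions tuned for TRPC6 not TRPC4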
TRPC6 inh conf = confirmation of mouse TRPC6 inhibitors; shares compounds with TRPC6 inh; HEK293-TRPC6, membrane potential dye, ACh-evoked depolarization; inhibition, % at 10 µM; actives 43% (n = 3,300); AID 488960;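 active = fluorescence ratio falls more than 5 SD below the full-stimulation control mean, in both duplicate runs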;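 note: integrated fluorescence ratio of peak minus minimum over baseline after agonist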
TRPC6 act confirm = mouse TRPC6 activator confirmation | shares compounds with TRPC6 inh | HEK293-TRPC6 membrane potential dye fluorescence, FDSS | activation, % at 10 µM | actives 11% (n = 2,800);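 active = ratio signal rise beyond 5 SD above unstimulated control wells' mean, seen in both duplicate runs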;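 note: plate controls were buffer EC0 wells for no effect and acetylcholine ECmax response for full effect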
Starred values were filed as active, the others as inactive; i = inactive; x = no result shown.

SMILES	TRPC4 act	TRPC6 act	TRPC4 PAM	Kir21 block	TRPC6 inh	TRPC4 inh	HEK293 MPD ctr-2	HEK293 MPD ctr 2-2	TRPC4/MOR mod	TRPC4 ctr inh 2	TRPC6 inh conf	TRPC6 act confirm	others
N=c1sccn1CC(=O)Nc1cccc(Oc2ccccc2)c1	i	i	i	-4.3*	-5.7*	i	i	i	i	82%*	52%*	i
COc1cc(CNc2ccccc2)c([N+](=O)[O-])cc1OC	i	i	i	-0.02	i	i	x	x	x	x	x	x
COCCNC(=S)N1CCCN(c2nc3cc(C)ccc3cc2C#N)CC1	i	12*	i	-2	i	i	i	i	i	34%*	x	136%*
COC(=O)C1CCN(C2=C(NS(=O)(=O)c3ccc(Cl)cc3)C(=O)c3ccccc3C2=O)CC1	i	i	i	2.3	-6.9*	i	x	x	x	x	i	i	TRPC4 spec 2=80%*;TRPC4 spec=-18%*;HEK293 MPD ctr 2-1=i;HEK293 MPD ctr-1=-250%*
CSc1ccc(Cc2ccc(Cl)cc2Cl)nn1	i	i	i	-1.4	i	i	x	x	x	x	x	x
CC(=O)c1ccc(Nc2cc(C)nc3ccccc23)cc1	i	i	i	0.77	-6.9*	i	102%*	144%*	i	63%*	84%*	i
COc1ccc(NS(=O)(=O)c2ccc3c(c2)N(C(C)=O)CC(C)S3)c(OC)c1 (stereo unspecified)	i	i	i	-1.9	i	i	x	x	x	x	x	x
CCOC(=O)c1sc2ncnc(N3CCN(CC)CC3)c2c1C	i	i	i	-1.8	-5.5*	i	-128%*	i	-21%*	41%*	i	i
Cc1ccc(OCC(=O)NNC(=O)C2CSC3(C)CCC(=O)N23)cc1 (stereo unspecified)	i	i	i	0.73	i	i	x	x	x	x	x	x
CC(C)[N+](C)(C)CC#CC(O)(c1ccccc1)c1ccccc1	i	i	i	-1.1	-9.2*	i	x	x	x	x	85%*	i	TRPC4 spec 2=i;TRPC4 spec=i;HEK293 MPD ctr 2-1=25%*;HEK293 MPD ctr-1=i
COc1ccccc1C(=O)Nc1ccnn1C1CCN(Cc2cnc(N(C)C)s2)CC1	i	i	i	-0.96	i	i	x	x	x	x	x	x
O=C(Nc1cccc(Cl)c1N1CCOCC1)c1ccco1	i	i	i	-0.71	i	i	x	x	x	x	x	x
COc1cc(OC)c(OC)cc1/C=N/Nc1nc2ccccc2[nH]1	i	i	i	1.5	-5.2*	i	i	i	-11%*	i	i	i
Brc1cc2c(cc1CN1CCc3ccccc3C1)OCO2	i	i	i	0.46	-7.3*	i	x	x	x	x	i	i	TRPC4 spec 2=i;TRPC4 spec=i;HEK293 MPD ctr 2-1=i;HEK293 MPD ctr-1=i
CCCCn1c2ccc(F)cc2c2nnc(SCCN3CCCCC3)nc21	i	i	i	-0.62	-5.6*	i	-74%*	i	-19%*	38%*	i	i
Cc1ccc(NC2(C#N)C(=O)Nc3ccccc32)cc1C (stereo unspecified)	i	i	i	2.5	i	i	x	x	x	x	x	x
CCCCN(CCCC)CCNC(=O)c1cn(CC)c2ccc(S(=O)(=O)N3CCCC3)cc2c1=O	i	i	i	0.03	-5*	i	i	i	i	50%*	i	i
CCOC(=O)C1(C)/C(=N/Nc2ccc(Cl)cc2)C(=O)C(=O)N1c1ccccc1 (stereo unspecified)	i	i	i	-3	i	i	x	x	x	x	x	x
CCn1c2ccccc2c2nnc(SCc3ccccc3)nc21	i	i	i	-0.54	i	i	x	x	x	x	x	x
COc1ccccc1-n1c(-c2ccccc2)c[n+]2c1CCc1ccccc1-2	i	i	i	-14*	-9.9*	i	92%*	i	20%*	40%*	77%*	i	TRPC4 spec 2=i;TRPC4 spec=1.8%*;HEK293 MPD ctr 2-1=i;HEK293 MPD ctr-1=i
CN(C)C(=S)SCC(=O)Nc1ccc(Cl)cc1Cl	i	i	i	-0.03	i	i	x	x	x	x	x	x
CCCC(CCC)C(=O)OC1C[C@H]2CC[C@@H](C1)[N+]2(C)C (stereo partly specified)	i	i	i	-0.04	-8.7*	i	x	x	x	x	94%*	i	TRPC4 spec 2=i;TRPC4 spec=i;HEK293 MPD ctr 2-1=-30%*;HEK293 MPD ctr-1=i
CCOc1ccc(NC(=O)C(CC(=O)O)Cc2ccccc2)cc1 (stereo unspecified)	i	i	i	-0.2	i	i	x	x	x	x	x	x
CCOC(=O)c1c(C)oc2c(CC(=O)c3ccccc3)c(Cl)c(O)c(O)c12	i	i	i	0.89	-9*	i	x	x	x	x	i	i	TRPC4 spec 2=i;TRPC4 spec=i;HEK293 MPD ctr 2-1=i;HEK293 MPD ctr-1=i
